ChEMBL document CHEMBL1148719, “Fine-tuning the amphiphilicity: a crucial parameter in the design of potent alpha-phenyl-N-tert-butylnitrone analogues” (J Med Chem, 2007)

How the values were obtained:
[1] = Cytoprotection in rat mixed cortical cells cultures assessed as inhibition of hydrogen peroxide-induced cell death at 10 uM after 24 hrs; type: functional
Summary of the method: (§1)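 Mixed cortical cultures were treated for 24 h with oxidotoxin (hydrogen peroxide, peroxynitrite or doxorubicin, 200 µM), with antioxidant added at 10 µM. The value is the percentage inhibition of Trypan blue absorbance, read as enhanced cell survival. Data are mean ± SEM (N = 10). Comparison was against vehicle control by ANOVA with Bonferroni t-test.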

[2] = test system: Rotifers; assay: Cytoprotection against hydrogen peroxide-induced toxicity in rotifer assessed as viability at 10 uM; type: functional, Rotifera
Summary of the method: (§2)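 Whole rotifers were exposed for 24 h to oxidotoxin (hydrogen peroxide or doxorubicin, 200 µM), with nitrone antioxidant added at 10 µM. Read-out was the percentage of viable organisms. Data are mean ± SEM (N = 10). Comparison was against vehicle control by ANOVA followed by Bonferroni t-test.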

[3] = species: Rattus norvegicus; assay: Inhibition of peroxynitrite-induced inactivation of mitochondrial NADH:ubiquinone oxidoreductase iron sulfur cluster N2 at 10 uM
Summary of the method: (§3)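 Rat brain submitochondrial particles were incubated for 30 min with hydrogen peroxide, peroxynitrite or doxorubicin, with or without nitrone at 10 µM. Complex I iron sulfur cluster N2 activity was measured as ferricyanide reduction. The value is the percentage inhibition of oxidative inactivation. Data are mean ± SEM (N = 10). Controls were vehicle-treated particles exposed to oxidotoxin alone; statistics were ANOVA with Bonferroni t-test.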

[4] = species: Rattus norvegicus; assay: Inhibition of hydrogen peroxide-induced inactivation of mitochondrial NADH:ubiquinone oxidoreductase iron sulfur cluster N2 at 10 uM; summary of the method: as §3
[5] = Cytoprotection in rat mixed cortical cells cultures assessed as inhibition of doxorubicin-induced cell death at 10 uM after 24 hrs; type: functional; summary of the method: as §1
[6] = test system: Rotifers; assay: Cytoprotection against doxorubicin-induced toxicity in rotifer assessed as viability at 10 uM; type: functional, Rotifera; summary of the method: as §2
[7] = species: Rattus norvegicus; assay: Inhibition of doxorubicin-induced inactivation of mitochondrial NADH:ubiquinone oxidoreductase iron sulfur cluster N2 at 10 uM; summary of the method: as §3
[8] = Cytoprotection in rat mixed cortical cells cultures assessed as inhibition of peroxynitrite-induced cell death at 10 uM after 24 hrs; type: functional; summary of the method: as §1
[9] = Toxicity against rat mixed cortical cells cultures at 10 uM; type: cell-based

inhibition [3] [%]	inhibition [4] [%]	inhibition [7] [%]	Structure (SMILES)	inhibition at 10 µM [1] [%]	Activity [2] [%]	inhibition at 10 µM [5] [%]	Activity [6] [%]	inhibition at 10 µM [8] [%]	Activity [9]
17.3	25.1	13.5	CC(C)(C)/[N+]([O-])=C\c1ccc(CNC(=O)[C@@H](O)[C@H](O)[C@H](O[C@@H]2O[C@H](CO)[C@H](O)[C@H](O)[C@H]2O)C(O)CO)cc1 (stereo partly specified)	18.3	18.6	18.5	18.2	17.3	–
72.5	78.3	90.7	CCCCCCCC(=O)NCC(C)(C)/[N+]([O-])=C/c1ccc(CNC(=O)[C@H](O)[C@H](O)[C@H](O[C@@H]2O[C@H](CO)[C@H](O)[C@H](O)[C@H]2O)[C@@H](O)CO)cc1	81	83	82	85.8	61	–

Continued, compound first:

Structure (SMILES)	inhibition [3] [%]	inhibition [4] [%]	inhibition [7] [%]	inhibition at 10 µM [1] [%]	Activity [2] [%]	inhibition at 10 µM [5] [%]	Activity [6] [%]	inhibition at 10 µM [8] [%]	Activity [9]
CC(C)(C)/[N+]([O-])=C/c1ccccc1	27.6	35	44.3	25	25.6	24.2	18.7	20.6	–
CC(C)(CNC(=O)CCC(F)(F)C(F)(F)C(F)(F)C(F)(F)C(F)(F)C(F)(F)F)/[N+]([O-])=C/c1ccc(CNC(=O)[C@H](O)[C@H](O)[C@H](O[C@@H]2O[C@H](CO)[C@H](O)[C@H](O)[C@H]2O)[C@@H](O)CO)cc1	39.3	51.9	57.3	63.4	40.6	34.9	30.6	40.1	–
CCCCCCCC(=O)NCC(C)(C)/[N+]([O-])=C/c1ccccc1OCC	–	–	–	–	–	–	–	–	Toxic
CCCCCCCC(=O)NCC(C)(C)/[N+]([O-])=C/c1ccc(C(=O)NCC(=O)NC(CO)(CO)CO)cc1	40.5	59.2	83.5	33.8	24.1	74.3	54.3	30.5	–
